Results as given in ChEMBL document CHEMBL4350976, “Sequence modification of heptapeptide selected by phage display as homing device for HT-29 colon cancer cells to improve the anti-tumour activity of drug delivery systems” (Eur J Med Chem, 2019).
pIC50: −log10 of the molar value. Where a SMILES comes first, the peptide text is derived from it. The star is where a group is joined. X1 = COc1cccc2c1C(=O)c1c(O)c3c(c(O)c1C2=O)C[C@@](O)(/C(C)=N/OCC(=O)*)C[C@@H]3O[C@H]1C[C@H](N)[C@H](O)[C@H](C)O1

How the values were obtained:
[1] = Cytostatic activity against human WM983B cells preincubated for 24 hrs under serum free condition followed by compound washout and further incubation for 48 hrs in presence of serum by MTT assay; format: functional, cell-based
Summary of the method: (§1)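 Cells were grown at 37 °C in 5% CO2 in medium with 10% heat-inactivated FBS (20% for OVCAR-3) plus penicillin/streptomycin. The medium was RPMI-1640 for most lines, DMEM for U-87 MG and MRC-5, and IMDM for PE/CA-PJ lines. Seeding was 3×10^3–10×10^3 cells per well. Cells had 24 h compound exposure, a wash, and 48 h further culture. Read-out was MTT, normalized to untreated cells and fitted by nonlinear regression for IC50.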

MRC5 = assay: Cytostatic activity against human MRC5 cells preincubated for 24 hrs under serum free condition followed by compound washout and further incubation for 48 hrs in presence of serum by MTT assay; format: ADME, cell-based; summary of the method: as §1
MCF7 = assay: Cytostatic activity against human MCF7 cells preincubated for 24 hrs under serum free condition followed by compound washout and further incubation for 48 hrs in presence of serum by MTT assay; format: functional, cell-based; summary of the method: as §1
U-87 MG = assay: Cytostatic activity against human U87 cells preincubated for 24 hrs under serum free condition followed by compound washout and further incubation for 48 hrs in presence of serum by MTT assay; format: functional, cell-based, U-87MG ATCC; summary of the method: as §1
[2] = Cytostatic activity against human M24 cells preincubated for 24 hrs under serum free condition followed by compound washout and further incubation for 48 hrs in presence of serum by MTT assay; format: functional, cell-based; summary of the method: as §1
HepG2 = assay: Cytostatic activity against human HepG2 cells preincubated for 24 hrs under serum free condition followed by compound washout and further incubation for 48 hrs in presence of serum by MTT assay; format: functional, cell-based; summary of the method: as §1
HT-29 [3] = assay: Cytostatic activity against human HT-29 cells preincubated for 24 hrs under serum free condition followed by compound washout and further incubation for 48 hrs in presence of serum by MTT assay; format: functional, cell-based
Summary of the method: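 HT-29 cells were exposed to the compound for 24 h, washed, and kept a further 48 h. Viability was read by MTT. Absorbances were normalized to untreated controls and fitted by nonlinear regression to dose-response curves to give IC50.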

[4] = Cytostatic activity against human PE/CA-PJ15 cells preincubated for 24 hrs under serum free condition followed by compound washout and further incubation for 48 hrs in presence of serum by MTT assay; format: functional, cell-based; summary of the method: as §1
CT26.WT = assay: Potency index, ratio of compound IC50 to Daunomycin IC50 for mouse CT26.WT cells preincubated for 24 hrs under serum free condition followed by compound washout and further incubation for 48 hrs in presence of serum by MTT assay; format: functional
[5] = Solubility of compound; format: physicochemical
PC-3 = assay: Cytostatic activity against human PC3 cells preincubated for 24 hrs under serum free condition followed by compound washout and further incubation for 48 hrs in presence of serum by MTT assay; format: functional, cell-based; summary of the method: as §1
[6] = Potency index, ratio of compound IC50 to Daunomycin IC50 for human WM983B cells preincubated for 24 hrs under serum free condition followed by compound washout and further incubation for 48 hrs in presence of serum by MTT assay; format: functional
[7] = Cytostatic activity against human PECAPJ41 cells preincubated for 24 hrs under serum free condition followed by compound washout and further incubation for 48 hrs in presence of serum by MTT assay; format: functional, cell-based; summary of the method: as §1
HCT-116 = assay: Potency index, ratio of compound IC50 to Daunomycin IC50 for human HCT116 cells preincubated for 24 hrs under serum free condition followed by compound washout and further incubation for 48 hrs in presence of serum by MTT assay; format: functional
PANC-1 = assay: Cytostatic activity against human PANC1 cells preincubated for 24 hrs under serum free condition followed by compound washout and further incubation for 48 hrs in presence of serum by MTT assay; format: functional, cell-based; summary of the method: as §1
[8] = Drug uptake in mitochondria of human HT-29 cells assessed as increase in fluorescence at 50 uM after 30 mins by MitoTracker deep red staining based confocal microscopic analysis; format: ADME; details: ht-29, 0.5 h
Summary of the method: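 HT-29 cells were exposed to 50 µM conjugate for 30 min before imaging. Lysosomes were stained with LysoTracker Deep Red and mitochondria with MitoTracker Deep Red. Confocal imaging detected Dau at 550–600 nm.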

HT-29 [9] = assay: Antitumor activity against human HT-29 cells xenografted in SCID mouse assessed as decrease in number of Ki-67 positive cells measured as proliferation index at 38.3 mg/kg, ip administered thrice in first week (on days 13, 16, 20, 23 and 27) and twice in second week starting from 13 days post inoculation measured at day 30 post inoculation by KI-67-staining based light microscopic analysis (reference value: 100%); format: functional; set-up: scale not given: the % may be the effect or the level left
Summary of the method: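 Tumours from the SCID HT-29 orthotopic study were formalin-fixed and paraffin-embedded, cut at 2 µm, and given citrate pH 6 retrieval at 98 °C for 40 min. They were stained with anti-human Ki-67 (1:40, 1 h RT), then a biotinylated link, HRP polymer and AEC. Ki-67+ cells were counted in 5 fields per tumour at 40× magnification. The proliferation index is the % positive cells.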

[10] = Stability in 2.5% fetal bovine serum containing medium at 30 uM measured after 24 hrs by LC/MS analysis; format: ADME, cell-free, Bos taurus; details: cattle
Summary of the method: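 Conjugates (30 μM) were incubated at 37 °C in medium containing 2.5% FBS. Samples were taken at 0, 3, 6 and 24 h, quenched with acetic acid, lyophilised, desalted on C18 spin columns and analysed by LC-MS. Cleavage products were identified by mass.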

[11] = Potency index, ratio of compound IC50 to Daunomycin IC50 for human PE/CA-PJ15 cells preincubated for 24 hrs under serum free condition followed by compound washout and further incubation for 48 hrs in presence of serum by MTT assay; format: functional
HT-29 [12] = assay: Antitumor activity against human HT-29 cells xenografted in SCID mouse assessed as tumor growth inhibition by measuring decrease in tumor weight at 38.3 mg/kg, ip administered thrice in first week and twice in second week (on days 13, 16, 20, 23 and 27) starting from 13 days post inoculation measured at day 30 post inoculation relative to control; format: functional; details: HT-29, ip
Summary of the method: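 Orthotopic HT-29 tumours in female SCID mice aged 6–8 weeks (22–27 g), 8 per group. Conjugates were given i.p. in water for injection at 10 mg/kg Dau content on days 13, 16, 20, 23 and 27. The study ended on day 30. Tumours were weighed against solvent controls, and livers were weighed as a toxicity read-out.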

[13] = Stability in serum free medium at 30 uM incubated for 3 hrs by LC/MS analysis
Summary of the method: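 Conjugates (30 μM) were incubated at 37 °C in serum-free medium. Samples were taken at 0 and 3 h, quenched with acetic acid, lyophilised, desalted on C18 spin columns and analysed by LC-MS.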

[14] = Drug uptake in human HT-29 cells incubated for 3 hrs by flow cytometry; format: ADME, cell-based; details: ht-29, 3 h
Summary of the method: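 HT-29 cells were exposed to 100 µM conjugate for 3 h. Flow cytometry recorded the percentage of Dau-positive cells and the mean fluorescence intensity, in duplicate.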

NCI-H1975 = assay: Potency index, ratio of compound IC50 to Daunomycin IC50 for human NCI-H1975 cells preincubated for 24 hrs under serum free condition followed by compound washout and further incubation for 48 hrs in presence of serum by MTT assay; format: functional
[15] = Drug metabolism in rat liver lysosomes homogenate assessed as Dau-containing metabolite formation at 0.05 ug/ul after 24 hrs by LC-MS analysis; format: ADME, subcellular, Lysosome; details: tissue homogenate
Summary of the method: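 Conjugates and rat liver lysosomal homogenate were each used at 0.05 µg/µL. Samples were taken at 0, 1, 3, 6 and 24 h. Metabolites were identified by LC-MS on a C18 column with a formic acid/acetonitrile gradient.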

COc1cccc2c1C(=O)c1c(O)c3c(c(O)c1C2=O)C[C@@](O)(/C(C)=N/OCC(=O)N[C@@H](CC(C)C)C(=O)N[C@@H](CCCNC(=N)N)C(=O)N[C@@H](CCCNC(=N)N)C(=O)N[C@@H](Cc1ccc(O)cc1)C(=O)N[C@H](C(=O)N[C@@H](Cc1cnc[nH]1)C(=O)N[C@@H](CC(C)C)C(=O)N[C@@H](Cc1ccccc1)C(=O)N[C@@H](Cc1ccc(O)cc1)C(=O)N[C@@H](C)C(=O)N[C@H](C(N)=O)[C@@H](C)O)C(C)C)C[C@@H]3O[C@H]1C[C@H](N)[C@H](O)[C@H](C)O1 (X1-LRRYVHLFYAT-NH2)
pIC50 [1]: 5.29 | pIC50 (MRC5): 4.28 | pIC50 (MCF7): 4.95 | pIC50 (U-87 MG): 5.18 | pIC50 [2]: 5.24 | pIC50 (HepG2): 5.33 | pIC50 (HT-29 [3]): 4.94 to 5.19 | pIC50 [4]: 5.13 | Ratio IC50 (CT26.WT): 66 | solubility [5]: Soluble | pIC50 (PC-3): 5.23 | Ratio IC50 [6]: 114.6 | pIC50 [7]: 5.37 | Ratio IC50 (HCT-116): 57 | pIC50 (PANC-1): 4.57 | Drug uptake [8]: Not Active | Activity (HT-29 [9]): 58% | Stability [10]: Stable | Ratio IC50 [11]: 277.3 | inhibition in vivo at 38.3 mg/kg (HT-29 [12]): 89% | Stability [13]: Stable | Drug uptake [14]: Dose-dependent effect | Ratio IC50 (NCI-H1975): 279.9 | Drug metabolism [15]: Metabolite_Detected
